Test results as given in ChEMBL document CHEMBL2176995, “An oral sphingosine 1-phosphate receptor 1 (S1P(1)) antagonist prodrug with efficacy in vivo: discovery, synthesis, and evaluation” (J Med Chem, 2012).
In brackets after ≈: the same amount, converted by molar mass. Activity calls are given as the source filed them. No cut-off for these calls is given here.

Columns and labels:
[1] = molecular target: T1, Sphingosine 1-phosphate receptor 1 (Homo sapiens, UniProt P21453); experiment: Antagonist activity at human S1P1R receptor expressed in CHO cell membranes by [35S]GTPgamma binding assay; type: functional
T1 sequence (P21453 whole entry): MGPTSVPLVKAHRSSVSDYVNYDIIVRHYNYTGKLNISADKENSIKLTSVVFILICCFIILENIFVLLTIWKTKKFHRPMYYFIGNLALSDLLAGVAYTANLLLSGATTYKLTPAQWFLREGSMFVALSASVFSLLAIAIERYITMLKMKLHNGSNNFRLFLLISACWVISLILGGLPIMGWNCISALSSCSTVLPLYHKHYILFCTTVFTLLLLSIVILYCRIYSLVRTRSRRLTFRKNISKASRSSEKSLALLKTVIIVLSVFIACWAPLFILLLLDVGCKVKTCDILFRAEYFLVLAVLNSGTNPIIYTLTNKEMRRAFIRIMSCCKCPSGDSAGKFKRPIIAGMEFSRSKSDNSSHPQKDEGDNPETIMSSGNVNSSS
Outline: (§1)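 Membranes from CHO clones stably expressing human S1P1 (1−5 μg/well), with S1P2–S1P5 handled comparably. Compound preincubated 15 min, then S1P (4 nM final) and GTPγ³⁵S (0.2 nM final) added. Shaken 120 min at room temperature, then SPA counting. Eight concentrations in duplicate; IC₅₀ from curve fit, mean of ≥3 determinations ± SEM.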

Rattus norvegicus [2] = experiment: Reduction in peripheral blood lymphocytes in Lewis rat assessed as remaining circulating lymphocytes level at 100 mg/kg, po administered as single dose measured 14 hrs post dose by automated hematology analyzer; type: functional
Outline: (§2)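 Male Lewis rats receive a single oral dose of compound or vehicle, freshly made in 30% PEG200/buffer. Blood (<200 μL) is drawn by sublingual puncture under isoflurane 5% v/v at baseline and later time points. Lymphocytes are counted on an automated hematology analyzer, and each animal's change is expressed as percent of its own pre-treatment baseline.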

[3] = Solubility in pH 6.8 buffer; type: physicochemical
[4] = molecular target: T1, Sphingosine 1-phosphate receptor 1; experiment: Competitive binding affinity to human S1P1R receptor expressed in CHO cell membranes by Schild plot analysis
[5] = molecular target: T1, Sphingosine 1-phosphate receptor 1; experiment: Agonist activity at human S1P1R receptor expressed in CHO cell membranes by [35S]GTPgamma binding assay; type: functional
[6] = molecular target: T2, Sphingosine 1-phosphate receptor 3 (Homo sapiens, UniProt Q99500); experiment: Antagonist activity at human S1P3R receptor expressed in CHO cell membranes by [35S]GTPgamma binding assay; type: functional; outline: as §1
T2 sequence (Q99500 whole entry): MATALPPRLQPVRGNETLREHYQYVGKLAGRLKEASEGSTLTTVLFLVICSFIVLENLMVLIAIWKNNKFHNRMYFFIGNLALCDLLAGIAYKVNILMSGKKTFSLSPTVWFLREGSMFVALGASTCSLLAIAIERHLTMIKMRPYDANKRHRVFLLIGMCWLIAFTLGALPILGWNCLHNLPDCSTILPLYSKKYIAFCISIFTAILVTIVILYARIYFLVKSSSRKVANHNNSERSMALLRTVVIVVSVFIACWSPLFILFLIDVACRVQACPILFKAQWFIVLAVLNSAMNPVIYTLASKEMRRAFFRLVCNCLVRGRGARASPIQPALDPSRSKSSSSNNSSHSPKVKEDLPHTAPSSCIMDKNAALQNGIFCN

[7] = molecular target: T3, Sphingosine 1-phosphate receptor 4 (Homo sapiens, UniProt O95977); experiment: Agonist activity at human S1P4R receptor expressed in CHO cell membranes by [35S]GTPgamma binding assay; type: functional
T3 sequence (O95977 whole entry): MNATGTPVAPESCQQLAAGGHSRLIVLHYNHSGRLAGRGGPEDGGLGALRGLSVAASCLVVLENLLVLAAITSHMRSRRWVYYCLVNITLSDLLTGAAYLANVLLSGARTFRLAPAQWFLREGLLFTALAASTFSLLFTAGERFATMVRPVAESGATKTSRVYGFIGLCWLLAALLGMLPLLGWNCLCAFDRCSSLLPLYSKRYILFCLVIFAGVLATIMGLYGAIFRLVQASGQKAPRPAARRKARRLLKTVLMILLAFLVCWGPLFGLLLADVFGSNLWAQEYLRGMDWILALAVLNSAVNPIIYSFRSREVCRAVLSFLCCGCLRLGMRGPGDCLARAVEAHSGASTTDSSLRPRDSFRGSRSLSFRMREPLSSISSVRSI

[8] = molecular target: T4, Sphingosine 1-phosphate receptor 5 (Homo sapiens, UniProt Q9H228); experiment: Antagonist activity at human S1P5R receptor expressed in CHO cell membranes by [35S]GTPgamma binding assay; type: functional; outline: as §1
T4 sequence (Q9H228 whole entry): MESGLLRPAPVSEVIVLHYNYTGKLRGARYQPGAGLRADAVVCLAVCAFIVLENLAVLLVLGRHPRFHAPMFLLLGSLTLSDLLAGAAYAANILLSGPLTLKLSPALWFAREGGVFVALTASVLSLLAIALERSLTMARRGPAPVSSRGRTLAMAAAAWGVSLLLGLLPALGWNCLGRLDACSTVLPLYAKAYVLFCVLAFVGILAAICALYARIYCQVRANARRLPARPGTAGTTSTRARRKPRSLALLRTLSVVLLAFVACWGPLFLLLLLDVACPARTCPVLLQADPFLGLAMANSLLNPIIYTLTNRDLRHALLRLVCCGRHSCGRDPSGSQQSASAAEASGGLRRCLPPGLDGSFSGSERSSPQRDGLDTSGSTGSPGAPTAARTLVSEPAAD

[9] = molecular target: T5, Sphingosine 1-phosphate receptor 2 (Homo sapiens, UniProt O95136); experiment: Antagonist activity at human S1P2R receptor expressed in CHO cell membranes by [35S]GTPgamma binding assay; type: functional; outline: as §1
T5 sequence (O95136 whole entry): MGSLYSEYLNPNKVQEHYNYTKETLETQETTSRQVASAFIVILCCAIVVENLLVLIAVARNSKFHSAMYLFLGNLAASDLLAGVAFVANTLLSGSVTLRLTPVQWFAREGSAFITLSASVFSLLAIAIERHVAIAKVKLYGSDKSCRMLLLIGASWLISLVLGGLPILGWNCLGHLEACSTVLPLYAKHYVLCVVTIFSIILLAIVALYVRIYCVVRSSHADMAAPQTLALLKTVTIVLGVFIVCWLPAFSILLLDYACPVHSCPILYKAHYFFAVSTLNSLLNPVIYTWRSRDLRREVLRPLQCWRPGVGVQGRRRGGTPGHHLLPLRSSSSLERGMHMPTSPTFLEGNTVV

[10] = molecular target: T3, Sphingosine 1-phosphate receptor 4; experiment: Antagonist activity at human S1P4R receptor expressed in CHO cell membranes by [35S]GTPgamma binding assay; type: functional; outline: as §1
[11] = molecular target: T5, Sphingosine 1-phosphate receptor 2; experiment: Agonist activity at human S1P2R receptor expressed in CHO cell membranes by [35S]GTPgamma binding assay; type: functional
[12] = molecular target: T4, Sphingosine 1-phosphate receptor 5; experiment: Agonist activity at human S1P5R receptor expressed in CHO cell membranes by [35S]GTPgamma binding assay; type: functional
[13] = molecular target: T2, Sphingosine 1-phosphate receptor 3; experiment: Agonist activity at human S1P3R receptor expressed in CHO cell membranes by [35S]GTPgamma binding assay; type: functional
Rattus norvegicus [14] = experiment: Increase in allograft survival in stringent Dark Agouti to Lewis rat heterotopic vascular heart allotransplantation model assessed as allograft mean survival time at 10 mg/kg, po bid (reference value: 6 days); type: functional
Outline: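 Hearts from DA donors were transplanted into Lewis recipients, with dosing starting 3 days pre-transplant. The PKC inhibitor was given po b.i.d., mixed in D-glucose and dissolved in PEG400, distilled water and 0.1 M aqueous HCl. Vehicle controls were dosed po b.i.d. Endpoint was graft survival to rejection or predefined termination, reported as median days. Histology used H&E and trichrome with acute rejection scoring.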

Rattus norvegicus [15] = experiment: Reduction in peripheral blood lymphocytes in Lewis rat assessed as remaining circulating lymphocytes level at 30 mg/kg, po administered as single dose measured 14 hrs post dose by automated hematology analyzer; type: functional; outline: as §2
Rattus norvegicus [16] = experiment: Reduction in peripheral blood lymphocytes in Lewis rat assessed as remaining circulating lymphocytes level at 30 mg/kg, po administered as single dose measured 24 hrs post dose by automated hematology analyzer; type: functional; outline: as §2
Rattus norvegicus [17] = experiment: Reduction in peripheral blood lymphocytes in Lewis rat assessed as remaining circulating lymphocytes level at 100 mg/kg, po administered as single dose measured 12 hrs post dose by automated hematology analyzer; type: functional; outline: as §2
Rattus norvegicus [18] = experiment: Reduction in peripheral blood lymphocytes in Lewis rat assessed as remaining circulating lymphocytes level at 100 mg/kg, po administered as single dose measured 14 to 48 hrs post dose by automated hematology analyzer
Rattus norvegicus [19] = experiment: Reduction in peripheral blood lymphocytes in Lewis rat assessed as remaining circulating lymphocytes level at 100 mg/kg, po administered as single dose measured 8 hrs post dose by automated hematology analyzer; type: functional; outline: as §2
Rattus norvegicus [20] = experiment: Reduction in peripheral blood lymphocytes in Lewis rat assessed as remaining circulating lymphocytes level at 100 mg/kg, po administered as single dose measured 24 hrs post dose by automated hematology analyzer; type: functional; outline: as §2
Rattus norvegicus [21] = experiment: Increase in allograft survival in stringent Dark Agouti to Lewis rat heterotopic vascular heart allotransplantation model assessed as allograft mean survival time at 0.1 mg/kg, po qd co-treated with 10 mg/kg, po bid sotrastaurin; type: functional
Rattus norvegicus [22] = experiment: Increase in allograft survival in stringent Dark Agouti to Lewis rat heterotopic vascular heart allotransplantation model assessed as allograft mean survival time at 0.1 mg/kg, po qd co-treated with 0.3 mg/kg, qd everolimus; type: functional
Rattus norvegicus [23] = experiment: Increase in allograft survival in stringent Dark Agouti to Lewis rat heterotopic vascular heart allotransplantation model assessed as allograft mean survival time at 0.3 mg/kg, po qd (reference value: 6 days); type: functional

**Q.** Which IC50 [1] does the source give for `Cc1cc(S(=O)(=O)Nc2cccc(-c3cc(C)c(C(=O)N(C)[C@@H](CN(C)C)C(=O)O)c(C)c3)c2)c(C)cc1Cl` here?
**A.** 8.4 nM

**Q.** Which IC50 [1] does the source give for `Cc1cc(S(=O)(=O)Nc2cccc(-c3cc(C)c(C(=O)N(C)[C@H](CCN(C)C)C(=O)O)c(C)c3)c2)c(C)cc1Cl` here?
**A.** 20 nM

**Q.** With `Cc1cc(S(=O)(=O)Nc2cccc(-c3cc(C)c(C(=O)N[C@@H](CCN)C(=O)O)c(C)c3)c2)c(C)cc1Cl` as the compound, how does the IC50 [1] read?
**A.** 2.1 nM

**Q.** Which Activity (Rattus norvegicus [2]) does the source give for `COC(=O)[C@H](CN(C)C)N(C)C(=O)c1c(C)cc(-c2cccc(NS(=O)(=O)c3cc(C)c(Cl)cc3C)c2)cc1C` here?
**A.** 37%

**Q.** What about the solubility [3] of the same compound?
**A.** < 4 µM

**Q.** Which results are given for `Cc1cc(S(=O)(=O)Nc2cccc(-c3cc(C)c(C(=O)N(C)[C@@H](CCN(C)C)C(=O)O)c(C)c3)c2)c(C)cc1Cl`?
**A.** Kd [4]: 0.67 nM; IC50 [1]: 3.4 nM; EC50 [5]: > 10 µM; IC50 [6]: 802 nM; EC50 [7]: 1200 nM; IC50 [8]: 978 nM; IC50 [9]: > 10 µM; IC50 [10]: > 10 µM; EC50 [11]: > 10 µM; EC50 [12]: > 10 µM; EC50 [13]: > 10 µM

**Q.** For `COC(=O)[C@H](C)N(C)C(=O)c1c(C)cc(-c2cccc(NS(=O)(=O)c3cc(C)c(Cl)cc3C)c2)cc1C`, which Activity (Rattus norvegicus [2]) is on record?
**A.** 21%

**Q.** What about the solubility [3] of the same compound?
**A.** < 4 µM

**Q.** For `CN1CCN(c2nc(C3=C(c4c[nH]c5ccccc45)C(=O)NC3=O)c3ccccc3n2)CC1` [SOTRASTAURIN], which MST (Rattus norvegicus [14]) is on record?
**A.** 7 days

**Q.** With `Cc1cc(S(=O)(=O)Nc2cccc(-c3cc(C)c(C(=O)N(C)[C@@H](C)C(=O)OCCN(C)C)c(C)c3)c2)c(C)cc1Cl` as the compound, how does the Activity (Rattus norvegicus [15]) read?
**A.** 25%

**Q.** And the solubility [3]?
**A.** 15 µM (≈ 9 µg/mL)

**Q.** And the Activity (Rattus norvegicus [16])?
**A.** 49%

**Q.** Which IC50 [1] does the source give for `Cc1cc(S(=O)(=O)Nc2cccc(-c3cc(C)c(C(=O)N(C)[C@@H](C)C(=O)O)c(C)c3)c2)c(C)cc1Cl` here?
**A.** 6.1 nM

**Q.** What about the Activity (Rattus norvegicus [17]) of the same compound?
**A.** 19%

**Q.** For `Cc1cc(S(=O)(=O)Nc2cccc(-c3cc(C)c(C(=O)N[C@H]4CCNC4=O)c(C)c3)c2)c(C)cc1Cl`, which Activity (Rattus norvegicus [18]) is on record?
**A.** inactive

**Q.** Which Activity (Rattus norvegicus [2]) does the source give for `COC(=O)[C@H](CCN)NC(=O)c1c(C)cc(-c2cccc(NS(=O)(=O)c3cc(C)c(Cl)cc3C)c2)cc1C` here?
**A.** 76%

**Q.** What does the source list for `Cc1cc(S(=O)(=O)Nc2cccc(-c3cc(C)c(C(=O)N[C@@H](C)C(=O)O)c(C)c3)c2)c(C)cc1Cl`?
**A.** IC50 [1]: 2.6 nM; Activity (Rattus norvegicus [19]): 20%

**Q.** Which Activity (Rattus norvegicus [15]) does the source give for `COC(=O)[C@@H](CCN(C)C)N(C)C(=O)c1c(C)cc(-c2cccc(NS(=O)(=O)c3cc(C)c(Cl)cc3C)c2)cc1C` here?
**A.** 67%

**Q.** What does the source list for `COC(=O)[C@H](CCN(C)C)NC(=O)c1c(C)cc(-c2cccc(NS(=O)(=O)c3cc(C)c(Cl)cc3C)c2)cc1C`?
**A.** Activity (Rattus norvegicus [20]): 24%; Activity (Rattus norvegicus [2]): 15%

**Q.** With `CCOC(=O)[C@H](CCN(C)C)N(C)C(=O)c1c(C)cc(-c2cccc(NS(=O)(=O)c3cc(C)c(Cl)cc3C)c2)cc1C` as the compound, how does the Activity (Rattus norvegicus [15]) read?
**A.** 28%

**Q.** What about the solubility [3] of the same compound?
**A.** < 4 µM

**Q.** And the Activity (Rattus norvegicus [16])?
**A.** 48%

**Q.** Which MST (Rattus norvegicus [21]) does the source give for `CCCCCCCCc1ccc(CCC(N)(CO)CO)cc1` [FINGOLIMOD] here?
**A.** >68.5 days

**Q.** What about the MST (Rattus norvegicus [22]) of the same compound?
**A.** 38 days

**Q.** With `Cc1cc(S(=O)(=O)Nc2cccc(-c3cc(C)c(C(=O)N[C@@H](CCN(C)C)C(=O)O)c(C)c3)c2)c(C)cc1Cl` as the compound, how does the IC50 [1] read?
**A.** 12 nM

**Q.** Which MST (Rattus norvegicus [23]) does the source give for `CO[C@H]1C[C@@H]2CC[C@@H](C)[C@@](O)(O2)C(=O)C(=O)N2CCCC[C@H]2C(=O)O[C@H]([C@H](C)C[C@@H]2CC[C@@H](OCCO)[C@H](OC)C2)CC(=O)[C@H](C)/C=C(\C)[C@@H](O)[C@@H](OC)C(=O)[C@H](C)C[C@H](C)/C=C/C=C/C=C/1C` [EVEROLIMUS] here?
**A.** 7 days

**Q.** With `COC(=O)[C@H](C)NC(=O)c1c(C)cc(-c2cccc(NS(=O)(=O)c3cc(C)c(Cl)cc3C)c2)cc1C` as the compound, how does the Activity (Rattus norvegicus [2]) read?
**A.** 24%
